Results: ChEMBL document CHEMBL1921722, “In vitro and in vivo evaluation of select kahalalide F analogs with antitumor and antifungal activities” (Bioorg Med Chem, 2011)

How the values were obtained:
[1] = system: MDA-MB-435; assay: Cytotoxicity against human MDA-MB-435 cells assessed as cell growth at 800 nM by sulforhodamine B assay relative to control; type: functional; conditions: read-out: Activity
[2] = system: MDA-MB-435; assay: Cytotoxicity against human MDA-MB-435 cells by sulforhodamine B assay; type: functional
Outline: (§1)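 NCI Developmental Therapeutics Program 60-cell-line human tumor panel screen, run at NCI. A single-concentration pre-screen was followed by a five-concentration dose-response in 10-fold steps. GI50 is the concentration that reduces growth of treated cells to half that of untreated control cells. TGI is the concentration that completely halts growth.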

[3] = system: NCI-H322M; assay: Cytotoxicity against human NCI-H322M cells assessed as cell growth at 8 uM by sulforhodamine B assay relative to control; type: functional; conditions: read-out: Activity
[4] = system: HOP-92; assay: Cytotoxicity against human HOP92 cells by sulforhodamine B assay; type: functional
Outline: (§2)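 Run by the NCI Developmental Therapeutics Program on its 60-line human tumour cell panel using the standard procedure. Compounds went through a single-concentration prescreen first, and those active by NCI criteria went on to a five-concentration growth-inhibition test. GI50 is the concentration that cuts growth of treated cells to half that of untreated control cells.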

[5] = system: SF-539; assay: Cytotoxicity against human SF539 cells assessed as cell growth at 80 uM by sulforhodamine B assay relative to control; type: functional; conditions: read-out: Activity
[6] = system: A498; assay: Cytotoxicity against human A498 cells assessed as cell growth at 800 nM by sulforhodamine B assay relative to control; type: functional; conditions: read-out: Activity
Outline: (§3)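 Run at NCI in the DTP 60-cell-line human tumor panel by standard procedure. Compounds were first screened at a single concentration, then tested at five tenfold-spaced concentrations. GI50 is the concentration reducing treated-cell growth to half that of untreated controls; TGI is the concentration completely halting growth.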

[7] = system: HCC 2998; assay: Cytotoxicity against human HCC2998 cells assessed as cell growth at 8 nM by sulforhodamine B assay relative to control; type: functional; conditions: read-out: Activity
[8] = system: HOP-62; assay: Cytotoxicity against human HOP62 cells assessed as cell growth at 800 nM by sulforhodamine B assay relative to control; type: functional; conditions: read-out: Activity
[9] = system: A498; assay: Cytotoxicity against human A498 cells assessed as cell growth at 80 uM by sulforhodamine B assay relative to control; type: functional; conditions: read-out: Activity; outline: as §3
[10] = system: HOP-62; assay: Cytotoxicity against human HOP62 cells by sulforhodamine B assay; type: functional; outline: as §2
[11] = system: SW-620; assay: Cytotoxicity against human SW620 cells by sulforhodamine B assay; type: functional; outline: as §1
[12] = system: ACHN; assay: Cytotoxicity against human ACHN cells by sulforhodamine B assay; type: functional; outline: as §3
[13] = system: NCI-H522; assay: Cytotoxicity against human NCI-H522 cells assessed as cell growth at 80 uM by sulforhodamine B assay relative to control; type: functional; conditions: read-out: Activity
[14] = system: HT-29; assay: Cytotoxicity against human HT-29 cells assessed as cell growth at 80 nM by sulforhodamine B assay relative to control; type: functional; conditions: read-out: Activity
[15] = system: MCF7; assay: Cytotoxicity against human MCF7 cells by sulforhodamine B assay; type: functional
[16] = system: EKVX; assay: Cytotoxicity against human EKVX cells assessed as cell growth at 8 uM by sulforhodamine B assay relative to control; type: functional; conditions: read-out: Activity
[17] = system: ACHN; assay: Cytotoxicity against human ACHN cells assessed as cell growth at 80 uM by sulforhodamine B assay relative to control; type: functional; conditions: read-out: Activity; outline: as §3
[18] = system: SW-620; assay: Cytotoxicity against human SW620 cells assessed as cell growth at 8 uM by sulforhodamine B assay relative to control; type: functional; conditions: read-out: Activity
[19] = system: K562; assay: Cytotoxicity against human K562 cells assessed as cell growth at 80 uM by sulforhodamine B assay relative to control; type: functional; conditions: read-out: Activity
[20] = system: OVCAR-5; assay: Cytotoxicity against human OVCAR5 cells assessed as cell growth at 80 uM by sulforhodamine B assay relative to control; type: functional; conditions: read-out: Activity
[21] = system: COLO 205; assay: Cytotoxicity against human COLO205 cells assessed as cell growth at 800 nM by sulforhodamine B assay relative to control; type: functional; conditions: read-out: Activity; outline: as §3
[22] = system: A498; assay: Cytotoxicity against human A498 cells assessed as cell growth at 8 uM by sulforhodamine B assay relative to control; type: functional; conditions: read-out: Activity; outline: as §3
[23] = system: COLO 205; assay: Cytotoxicity against human COLO205 cells by sulforhodamine B assay; type: functional; outline: as §3
[24] = system: PC-3; assay: Cytotoxicity against human PC3 cells assessed as cell growth at 800 nM by sulforhodamine B assay relative to control; type: functional; conditions: read-out: Activity
[25] = system: NCI-H226; assay: Cytotoxicity against human NCI-H226 cells assessed as cell growth at 8 nM by sulforhodamine B assay relative to control; type: functional; conditions: read-out: Activity
[26] = system: A549; assay: Cytotoxicity against human A549 cells by sulforhodamine B assay; type: functional; outline: as §3
[27] = system: SW-620; assay: Cytotoxicity against human SW620 cells assessed as cell growth at 8 nM by sulforhodamine B assay relative to control; type: functional; conditions: read-out: Activity
[28] = system: NCI-H226; assay: Cytotoxicity against human NCI-H226 cells assessed as cell growth at 8 uM by sulforhodamine B assay relative to control; type: functional; conditions: read-out: Activity
[29] = system: NCI-H23; assay: Cytotoxicity against human NCI-H23 cells assessed as cell growth at 8 uM by sulforhodamine B assay relative to control; type: functional; conditions: read-out: Activity
[30] = system: SK-OV-3; assay: Cytotoxicity against human SKOV3 cells assessed as cell growth at 8 uM by sulforhodamine B assay relative to control; type: functional; conditions: read-out: Activity
[31] = system: OVCAR-3; assay: Cytotoxicity against human OVCAR3 cells assessed as cell growth at 8 uM by sulforhodamine B assay relative to control; type: functional; conditions: read-out: Activity
[32] = system: NCI-H460; assay: Cytotoxicity against human NCI-H460 cells assessed as cell growth at 8 nM by sulforhodamine B assay relative to control; type: functional; conditions: read-out: Activity
[33] = system: SNB-75; assay: Cytotoxicity against human SNB75 cells assessed as cell growth at 800 nM by sulforhodamine B assay relative to control; type: functional; conditions: read-out: Activity
[34] = system: HCC 2998; assay: Cytotoxicity against human HCC2998 cells assessed as cell growth at 80 uM by sulforhodamine B assay relative to control; type: functional; conditions: read-out: Activity
[35] = system: TK-10; assay: Cytotoxicity against human TK10 cells by sulforhodamine B assay; type: functional; outline: as §1
[36] = system: Mus musculus; assay: Acute toxicity in athymic nude mouse assessed as mortality at 400 mg/kg, […] after 19 days; type: organism-based; design: dose 400 mg/kg, route intraperitoneal; conditions: in vivo, ip, 456 h
[37] = system: NCI/ADR-RES; assay: Cytotoxicity against human NCI/ADR-RES cells assessed as cell growth at 800 nM by sulforhodamine B assay relative to control; type: functional; conditions: read-out: Activity
[38] = system: U-251; assay: Cytotoxicity against human U251 cells assessed as cell growth at 80 nM by sulforhodamine B assay relative to control; type: functional; conditions: read-out: Activity
[39] = system: SR; assay: Cytotoxicity against human SR cells assessed as cell growth at 8 nM by sulforhodamine B assay relative to control; type: functional; conditions: read-out: Activity
[40] = system: M14; assay: Cytotoxicity against human M14 cells assessed as cell growth at 80 nM by sulforhodamine B assay relative to control; type: functional; conditions: read-out: Activity
[41] = system: BT-549; assay: Cytotoxicity against human BT549 cells assessed as cell growth at 800 nM by sulforhodamine B assay relative to control; type: functional; conditions: read-out: Activity; outline: as §3

SMILES: C/C=C1\NC(=O)[C@H](Cc2ccccc2)NC(=O)[C@@H](C(C)C)NC(=O)[C@@H]([C@@H](C)CC)NC(=O)[C@H](NC(=O)[C@H](NC(=O)[C@H](CCCNCc2ccc(N3CCOCC3)cc2)NC(=O)[C@H]2CCCN2C(=O)[C@H](NC(=O)[C@@H](NC(=O)[C@@H](NC(=O)[C@H](NC(=O)CCCC(C)C)C(C)C)[C@@H](C)O)C(C)C)C(C)C)[C@@H](C)CC)[C@@H](C)OC(=O)[C@H](C(C)C)NC1=O
- growth at 0.8 µM [1]: 94%
- GI50 [2]: 1.29 µM
- TGI ([2]; read-out: pTGI (converted)): 2.45 µM
- growth at 8 µM [3]: -84%
- GI50 [4]: 1.7 µM
- LC50 [4]: 47.9 µM
- TGI ([4]; read-out: pTGI (converted)): 7.08 µM
- growth at 80 µM [5]: -63%
- growth at 0.8 µM [6]: 100%
- growth at 0.008 µM [7]: 97%
- growth at 0.8 µM [8]: 95%
- growth at 80 µM [9]: -91%
- GI50 [10]: 1.41 µM
- LC50 [10]: 5.75 µM
- TGI ([10]; read-out: pTGI (converted)): 2.82 µM
- GI50 [11]: 1.05 µM
- TGI ([11]; read-out: pTGI (converted)): 2.04 µM
- LC50 [12]: 4.79 µM
- GI50 ([12]; read-out: GI50): 1.27 µM
- TGI ([12]; read-out: TGI): 2.47 µM
- GI50 ([12]; read-out: pGI50 (converted)): 1.26 µM
- TGI ([12]; read-out: pTGI (converted)): 2.45 µM
- growth at 80 µM [13]: -22%
- growth at 0.08 µM [14]: 93%
- GI50 [15]: 1.45 µM
- growth at 8 µM [16]: -76%
- growth at 80 µM [17]: -76%
- growth at 8 µM [18]: -98%
- growth at 80 µM [19]: -39%
- growth at 80 µM [20]: -47%
- growth at 0.8 µM [21]: -52%
- growth at 8 µM [22]: -51%
- GI50 ([23]; read-out: GI50): 0.152 µM
- GI50 ([23]; read-out: pGI50 (converted)): 0.151 µM
- growth at 0.8 µM [24]: -51%
- growth at 0.008 µM [25]: 94%
- GI50 ([26]; read-out: GI50): 0.175 µM
- GI50 ([26]; read-out: pGI50 (converted)): 0.174 µM
- growth at 0.008 µM [27]: 104%
- growth at 8 µM [28]: -55%
- growth at 8 µM [29]: -63%
- growth at 8 µM [30]: -87%
- growth at 8 µM [31]: -72%
- growth at 0.008 µM [32]: 99%
- growth at 0.8 µM [33]: 54%
- growth at 80 µM [34]: -69%
- GI50 [35]: 1.48 µM
- LC50 [35]: 5.37 µM
- TGI ([35]; read-out: pTGI (converted)): 2.82 µM
- Activity [36]: Toxic
- growth at 0.8 µM [37]: 85%
- growth at 0.08 µM [38]: 103%
- growth at 0.008 µM [39]: 103%
- growth at 0.08 µM [40]: 97%
- growth at 0.8 µM [41]: 89%
